Screens as filed in PubChem.
Furin inhibitor: human furin inhibition; inhibition, % at 20 µM or 30 µM; AID 463115; purified furin, fluorogenic substrate cleavage; 0.061% of 220,000 active; in the data active = inhibition above about 25%
Target sequence (P09958 108-714 limits assumed): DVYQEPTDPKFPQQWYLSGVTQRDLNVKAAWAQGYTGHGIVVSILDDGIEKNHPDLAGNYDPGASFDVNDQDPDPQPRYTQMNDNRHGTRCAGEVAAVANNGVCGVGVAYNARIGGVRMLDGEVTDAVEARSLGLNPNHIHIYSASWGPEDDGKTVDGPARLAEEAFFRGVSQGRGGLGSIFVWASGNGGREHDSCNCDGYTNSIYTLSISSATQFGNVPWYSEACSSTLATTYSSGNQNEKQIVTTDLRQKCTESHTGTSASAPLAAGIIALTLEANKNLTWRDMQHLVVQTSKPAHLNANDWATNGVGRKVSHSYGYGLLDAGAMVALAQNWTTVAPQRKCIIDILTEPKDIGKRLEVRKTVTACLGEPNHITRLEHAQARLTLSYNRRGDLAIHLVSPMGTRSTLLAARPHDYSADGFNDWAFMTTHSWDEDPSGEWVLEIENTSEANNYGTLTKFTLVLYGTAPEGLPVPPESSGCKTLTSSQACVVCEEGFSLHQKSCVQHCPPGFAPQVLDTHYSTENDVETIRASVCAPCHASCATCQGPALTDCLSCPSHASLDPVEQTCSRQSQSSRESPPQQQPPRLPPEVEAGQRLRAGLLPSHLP
TNF death inh: inhibitors of TNF-alpha induced necroptosis in Jurkat FADD-/- cells; Jurkat FADD-/- TNF necroptosis rescue, ATP luminescence, 24 h; 0 = TNF only, 100 = no-TNF cells; activation (protection from cell death), % at 10 µM; 0.068% of 220,000 active; AID 463075;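 active = activation, meaning protection from cell death, of at least 50% relative to plate controls; inactive = activation below 50%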;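 note: necroptosis triggered by 40 ng/mL TNF-alpha added together with compound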
HSV augment: HSV replication enhancement. 0.005% of 220,000 active. HSV replication augmentation in cells, fold increase. maximum fold increase. AID 1956; in the data active = maximum fold increase above about 1.5; inconclusive = no clear call, values can overlap the other calls; tested in PC3 cells
zVAD death inh: blocks zVAD induced death of L929 cells; viability rescue, % at 10 µM; L929 zVAD necroptosis rescue, ATP luminescence, 24 h; with zVAD 60 µM; 0.38% of 220,000 active; AID 1377;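 active = activation, scaled between plate controls, above about 75%, limit read from the data; inactive = activation under that limit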;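 note: 0% = zVAD with DMSO and 100% = DMSO alone without zVAD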
Dynein transport: dynein cargo transport inhibition. 3617.4 mouse cells, GR-EGFP nuclear translocation imaging; test concentration mostly 20 µM; stimulated with dexamethasone, 1 µM; stronger effect = lower value. z-score, hits read low. 0.47% of 220,000 active;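 active = plate z-score of nuclear minus cytoplasmic receptor signal below a set negative limit, without overly bright fluorescence or cell loss, cut at about -3.5 in these data, passing the limit was not always enough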;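 note: z-score of nuclear minus cytoplasmic ring GR-EGFP intensity difference per well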
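medium = tetracycline-free induction medium containing charcoal-stripped FBS | also added = 1.0 µM final dexamethasone stimulus | schedule = 48 h induction, 1 h compound, 30 min dex at 37 °C | technique = fixed, Hoechst-stained cells imaged at 10x for EGFP | measure = GR-EGFP nuclear translocation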
Autophagy HCS: alters autophagy in cells; MEF GFP-LC3 puncta imaging; test concentration mostly 10 µM; calls only at 10 µM (by protocol); 0.98% of 190,000 active;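 active = percentage of spot-positive cells more than 3 SD above its plate mean, without a fluorescence outlier flag or 80% toxicity; inconclusive = no clear call, values can overlap the other calls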;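 note: spot-positive cell cutoff set from DMSO-treated cells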
zVAD death conf: confirmed blocker of zVAD induced death in L929 cells | shares compounds with zVAD death inh | L929 zVAD-induced necroptosis rescue, ATP luminescence, 24 h | activation (protection from necroptosis), % at 10 µM | 16% of 760 active | AID 463117;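 active = mean protection from necroptosis of at least 50% over duplicate tests; inactive = mean protection below 50%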;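 note: 0% = cells with zVAD alone and 100% = vehicle cells without zVAD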
The depositor's hits bear a star. The list is not random: actives were taken first. Their share in the collection is about 1.8%.

How did O=C(OCn1ncc(Cl)c(Cl)c1=O)c1ccccc1Cl do in these assays?
Furin inhibitor: -14; TNF death inh: 9; HSV augment: inactive; zVAD death inh: 102*; Dynein transport: -3; Autophagy HCS: inactive; zVAD death conf: 64*

Results for C[C@@H](O)C1NC(=O)[C@H](CCCCN)NC(=O)c2cc([N+](=O)[O-])cc(I)c2OCC[C@@H](C(N)=O)NC1=O (stereo not given in full) ?
Furin inhibitor: -8; TNF death inh: 1; HSV augment: inactive; zVAD death inh: 4; Dynein transport: -0.27; Autophagy HCS: inactive

How did Cc1[nH]n(-c2ccccc2)c(=O)c1C=NC1CCCCCC1 do in these assays?
Furin inhibitor: -22; TNF death inh: 3; HSV augment: inactive; zVAD death inh: 80*; Dynein transport: -0.56; Autophagy HCS: inactive; zVAD death conf: 34

Results for COc1ccccc1C1CCN(Cc2c(C)[nH]c3ccccc23)CC1 ?
Furin inhibitor: -13; TNF death inh: -2; HSV augment: inactive; zVAD death inh: 76*; Dynein transport: -0.34; zVAD death conf: 28

What do the screens show for `CCOc1cc(/C=N/Nc2nc3ccccc3[nH]2)cc(Br)c1OCC(=O)N(C)C`?
Furin inhibitor: -11; TNF death inh: 43; HSV augment: inactive; zVAD death inh: 78*; Dynein transport: 1.5; Autophagy HCS: inactive; zVAD death conf: 58*

How did NC(=O)COc1ccc2oc(-c3ccccc3)cc(=O)c2c1 do in these assays?
Furin inhibitor: -8; TNF death inh: -2; HSV augment: inactive; zVAD death inh: 81*; Dynein transport: -0.35; Autophagy HCS: inactive; zVAD death conf: 26

What do the screens show for `O=C(c1ccccc1)N1CCCC(C(=O)N2CCN(c3ccccc3)CC2)C1` (stereo not given)?
Furin inhibitor: -22; TNF death inh: 0; HSV augment: inactive; zVAD death inh: 0; Dynein transport: -0.51

Results for O=C(C1COc2ccccc2O1)N1CCCC1 (stereo not given) ?
Furin inhibitor: -18; TNF death inh: 2; HSV augment: inactive; zVAD death inh: -1; Dynein transport: -1; Autophagy HCS: inactive

How did C[C@@H]1NC(=O)N[C@@H]1CCCCCC(=O)O do in these assays?
HSV augment: inactive

How did Cc1c(N=C2N=C(NC(=O)Nc3ccc(Cl)cc3)c3ccccc32)c(=O)n(-c2ccccc2)n1C do in these assays?
Furin inhibitor: 6; TNF death inh: -4; HSV augment: inactive; zVAD death inh: -3; Dynein transport: 2.5; Autophagy HCS: active

What do the screens show for `O=c1[nH]c2ccccc2nc1/C=C/c1ccccc1`?
Furin inhibitor: -27; TNF death inh: 1; HSV augment: inactive; zVAD death inh: 78*; Dynein transport: 0.75; Autophagy HCS: inactive; zVAD death conf: 29

What do the screens show for `COc1ccc(CCN(Cc2cc3cccc(C)c3n3nnnc23)C(=O)c2ccncc2)cc1OC`?
Furin inhibitor: -25; TNF death inh: 2; HSV augment: inactive; zVAD death inh: 0; Dynein transport: -0.51; Autophagy HCS: inactive

What do the screens show for `CCN1CCN(Cc2ccc(NC(=O)c3ccc(C)c(NC(=O)N4CCNC4=O)c3)cc2C(F)(F)F)CC1`?
Furin inhibitor: -23; TNF death inh: -4; HSV augment: inactive; zVAD death inh: 74; Dynein transport: -0.16

What do the screens show for `Cc1ccc(-n2nnnc2SCc2nc3sc(C)c(C)c3c(=O)[nH]2)cc1`?
Furin inhibitor: -11; TNF death inh: 1; HSV augment: inactive; zVAD death inh: 1; Dynein transport: -1; Autophagy HCS: active

Results for COc1cc(OC)c(C2=NOC(C(=O)N3CCN(C(=O)c4ccco4)CC3)C2)cc1Cl (stereo not given) ?
Furin inhibitor: -24; TNF death inh: 1; HSV augment: inactive; zVAD death inh: 83*; Dynein transport: -0.56; Autophagy HCS: inactive; zVAD death conf: 1

Results for CC(=O)c1ccc(N2CCC(C(=O)O)CC2)cc1 ?
Furin inhibitor: -21; TNF death inh: -1; zVAD death inh: 8; Dynein transport: -0.23; Autophagy HCS: inactive

What do the screens show for `Cc1ccc(/C=C/C(=O)O)cc1S(=O)(=O)NC1CCS(=O)(=O)C1` (stereo not given)?
Furin inhibitor: -23; TNF death inh: 0; HSV augment: inactive; zVAD death inh: 2; Dynein transport: 0.4; Autophagy HCS: inactive

How did O=C(CNCC1CCCO1)Nc1ccc([N+](=O)[O-])cc1C(=O)Nc1ccccc1F (stereo not given) do in these assays?
Furin inhibitor: -22; TNF death inh: -1; HSV augment: inactive; zVAD death inh: 2; Dynein transport: 1.6; Autophagy HCS: inactive

Results for CN(C)S(=O)(=O)c1ccc(NC(=O)c2cc3ccccc3o2)cc1 ?
Furin inhibitor: -28; TNF death inh: -1; HSV augment: inactive; zVAD death inh: 92*; Dynein transport: -0.21; Autophagy HCS: inactive; zVAD death conf: 4

How did CCCCc1[nH]c(=O)c(C#N)c2c1CSC(C)(C)C2 do in these assays?
Furin inhibitor: -11; TNF death inh: -2; HSV augment: inactive; zVAD death inh: 75*; Dynein transport: -0.59; Autophagy HCS: inactive; zVAD death conf: 34

What do the screens show for `COc1ccc(CC(=O)NCc2n[nH]c(=S)n2-c2cccc(Cl)c2)cc1`?
Furin inhibitor: -15; TNF death inh: -1; HSV augment: inactive; zVAD death inh: 1; Dynein transport: 1.3; Autophagy HCS: inactive

What do the screens show for `C1CCC(C(CC2CCCCN2)C2CCCCC2)CC1` (stereo not given)?
Furin inhibitor: -16; TNF death inh: -27; HSV augment: inactive; zVAD death inh: -3; Dynein transport: -2.5; Autophagy HCS: active

Results for CCCN1CCN(CCCNC(=O)c2cc3c(=O)n(C)c4ccccc4c3n2C)CC1 ?
Furin inhibitor: -20; TNF death inh: 2; HSV augment: inactive; zVAD death inh: 53; Dynein transport: -0.45; Autophagy HCS: inactive

Results for Cc1cccc(-n2c(N)c(-c3nc4ccccc4n3C)c3nc4ccccc4nc32)c1 ?
Furin inhibitor: -10; TNF death inh: 4; HSV augment: inactive; zVAD death inh: 2; Dynein transport: 0.17; Autophagy HCS: active

How did COc1ccc(N=Cc2c(O)[nH]c3ccccc23)cc1 do in these assays?
Furin inhibitor: 1; TNF death inh: -2; HSV augment: inactive; zVAD death inh: 77*; Dynein transport: -1.1; Autophagy HCS: inactive; zVAD death conf: 76*
